In ChEMBL document CHEMBL1938298, “Synthesis and characterization of [¹²⁵I]2-iodo N-[(S)-{(S)-1-methylpiperidin-2-yl}(phenyl)methyl]3-trifluoromethyl-benzamide as novel imaging probe for glycine transporter 1” (Bioorg Med Chem, 2011):
The source made the active and inactive calls. The calls are words filed in the database; no cut-off is given here.

Legend:
Mus musculus [1] = assay: In vivo binding affinity to GlyT1 in ddY mouse brain hippocampus at 33.3 kBq, iv after 30 mins in presence of SSR504734 2 mg/kg, iv administered 15 mins prior to compound administration relative to control; type: functional, organism-based; set-up: dose 2 mg/kg; settings: tested as the 125I-labelled form
Outline: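 Blocking study in male ddY mice (6 weeks, 30–35 g). The blocker (2 mg/kg in 30% DMSO/saline) was injected i.v. 15 min before about 33.3 kBq [125I]tracer i.v.; mice were killed at 30 or 60 min. Brains were divided into cortex, corpus callosum, hippocampus, thalamus, midbrain, medulla and cerebellum, weighed and gamma-counted as % dose/g. Values are mean ± SD, n = 5–6, compared to control by Kruskal–Wallis with Dunn's post-test.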

[2] = biological target: T1, Sodium- and chloride-dependent glycine transporter 1 (Rattus norvegicus) (UniProt P28572); assay: Binding affinity to GlyT1 in rat brain hippocampus at 0.03 to 0.04 nM preincubated for 20 mins in binding buffer before compound addition measured after 30 mins by autoradiography in presence of 0.01 mM GlyT2 inhibitor ORG25543 relative to control; type: tissue-based; settings: tested as the 125I-labelled form
T1 sequence (whole entry): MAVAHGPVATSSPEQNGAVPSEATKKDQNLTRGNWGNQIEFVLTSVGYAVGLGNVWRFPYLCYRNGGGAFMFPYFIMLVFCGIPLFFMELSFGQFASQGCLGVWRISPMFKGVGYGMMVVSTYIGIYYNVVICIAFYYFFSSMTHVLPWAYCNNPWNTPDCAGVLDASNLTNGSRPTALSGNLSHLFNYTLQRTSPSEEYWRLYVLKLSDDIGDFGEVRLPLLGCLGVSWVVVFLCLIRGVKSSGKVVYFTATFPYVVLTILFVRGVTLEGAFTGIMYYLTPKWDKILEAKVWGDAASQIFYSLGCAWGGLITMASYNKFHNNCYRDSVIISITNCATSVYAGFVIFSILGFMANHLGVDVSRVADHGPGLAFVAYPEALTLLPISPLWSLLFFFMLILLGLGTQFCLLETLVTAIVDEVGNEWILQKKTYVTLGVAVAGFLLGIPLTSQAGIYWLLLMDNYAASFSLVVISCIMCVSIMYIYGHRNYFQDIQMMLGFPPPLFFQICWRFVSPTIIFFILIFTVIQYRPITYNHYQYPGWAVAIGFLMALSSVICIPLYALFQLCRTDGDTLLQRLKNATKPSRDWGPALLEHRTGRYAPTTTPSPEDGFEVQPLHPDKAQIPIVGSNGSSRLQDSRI
Outline: (§1)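 Rat brain sagittal sections (20 µm) preincubated 20 min at 25 °C in Tris-HCl buffer pH 7.5 (NaCl, KCl, MgCl2, CaCl2), then 30 min at 25 °C with [125I] tracer (100 kBq, 0.03–0.04 nM) plus competitor (10 µM; glycine 1 or 10 mM). Cold washes, imaging plate 3 days, ROI PSL minus background per mm². % control from ≥triplicate slices, three rats.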

[3] = biological target: T1, Sodium- and chloride-dependent glycine transporter 1 (Rattus norvegicus); assay: Binding affinity to GlyT1 in rat brain cerebellum at 0.03 to 0.04 nM preincubated for 20 mins in binding buffer before compound addition measured after 30 mins by autoradiography in presence of 0.01 mM GlyT1 inhibitor SSR504734 relative to control; type: tissue-based; settings: tested as the 125I-labelled form; outline: as §1
[4] = biological target: T2, Sodium- and chloride-dependent glycine transporter 1 (Homo sapiens, UniProt P48067); assay: Inhibition of GlyT1 in human JAR cells assessed as inhibition of [3H]glycine uptake preincubated for 1 mins measured after 2 hrs by liquid scintillation counting; type: cell-based
T2 sequence (P48067 whole entry): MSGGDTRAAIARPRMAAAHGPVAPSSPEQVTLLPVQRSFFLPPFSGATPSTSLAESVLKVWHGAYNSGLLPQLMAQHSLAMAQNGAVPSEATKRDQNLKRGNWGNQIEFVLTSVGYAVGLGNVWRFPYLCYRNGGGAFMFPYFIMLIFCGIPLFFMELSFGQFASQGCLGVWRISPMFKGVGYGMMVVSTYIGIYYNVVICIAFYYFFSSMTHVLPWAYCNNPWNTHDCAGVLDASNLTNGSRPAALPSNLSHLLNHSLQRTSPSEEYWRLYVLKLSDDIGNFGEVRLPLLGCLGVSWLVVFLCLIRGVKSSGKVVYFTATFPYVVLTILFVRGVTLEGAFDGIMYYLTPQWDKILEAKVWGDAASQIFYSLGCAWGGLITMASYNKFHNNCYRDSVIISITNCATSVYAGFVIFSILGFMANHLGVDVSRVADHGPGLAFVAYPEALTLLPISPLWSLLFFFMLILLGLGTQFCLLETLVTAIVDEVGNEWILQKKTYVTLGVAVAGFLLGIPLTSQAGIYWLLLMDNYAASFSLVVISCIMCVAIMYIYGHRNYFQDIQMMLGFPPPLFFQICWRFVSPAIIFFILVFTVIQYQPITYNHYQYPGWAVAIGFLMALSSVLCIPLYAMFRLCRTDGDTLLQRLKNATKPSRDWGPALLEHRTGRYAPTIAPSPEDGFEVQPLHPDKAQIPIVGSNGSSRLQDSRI
Outline: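 [3H]glycine (final 10 µM) was added for 2 h at room temperature; nonspecific uptake was defined with 10 mM glycine. Cells were lysed in NaOH and counted by liquid scintillation. IC50 values are from at least three measurements, mean ± SEM.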

[5] = biological target: T1, Sodium- and chloride-dependent glycine transporter 1 (Rattus norvegicus); assay: Binding affinity to GlyT1 in rat brain corpus callosum at 0.03 to 0.04 nM preincubated for 20 mins in binding buffer before compound addition measured after 30 mins by autoradiography in presence of 0.01 mM GlyT1 inhibitor HPCP relative to control; type: tissue-based; settings: tested as the 125I-labelled form; outline: as §1
Spleen = assay: Drug uptake in ddY mouse spleen at 11.1 kBq, iv after 60 min by gamma counting; type: ADME, organism-based; settings: in vivo, 1 h
Outline: (§2)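 Male ddY mice (6 weeks, 30–35 g) were given about 11.1 kBq of [125I]tracer in 0.1 mL i.v. via the tail vein. At each time point the animals were killed and organs dissected, weighed and gamma-counted. Uptake is expressed as % injected dose per gram of tissue, mean ± SD, n = 5–6.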

Lung [6] = assay: Drug uptake in ddY mouse lung at 11.1 kBq, iv after 0.5 min by gamma counting; type: ADME, organism-based; settings: in vivo; outline: as §2
Lung [7] = assay: Drug uptake in ddY mouse lung at 11.1 kBq, iv after 60 min by gamma counting; type: ADME, organism-based; settings: in vivo, 1 h; outline: as §2
Mus musculus [8] = assay: In vivo binding affinity to GlyT1 in ddY mouse brain thalamus at 33.3 kBq, iv after 60 mins in presence of nonradioactive compound 2 mg/kg, iv administered 15 mins prior to compound administration relative to control; type: functional
Mus musculus [9] = assay: In vivo binding affinity to GlyT1 in ddY mouse brain medullary region at 33.3 kBq, iv after 30 mins in presence of nonradioactive compound 2 mg/kg, iv administered 15 mins prior to compound administration relative to control; type: functional, Medulla of organ
Mus musculus [10] = assay: In vivo binding affinity to GlyT1 in ddY mouse brain thalamus at 33.3 kBq, iv after 60 mins in presence of N-Me-SSR504734 2 mg/kg, iv administered 15 mins prior to compound administration relative to control; type: functional
Mus musculus [11] = assay: In vivo binding affinity to GlyT1 in ddY mouse brain midbrain at 33.3 kBq, iv after 30 mins in presence of N-Me-SSR504734 2 mg/kg, iv administered 15 mins prior to compound administration relative to control; type: functional

Compound | Activity (Mus musculus [1]) | Activity [2] [%] | Activity [3] [%] | IC50 [4] [nM] | Activity [5] [%] | Drug uptake (Spleen) [% ID/g] | Drug uptake (Lung [6]) [% ID/g] | Drug uptake (Lung [7]) [% ID/g] | Activity (Mus musculus [8]) [%] | Activity (Mus musculus [9]) [%] | Activity (Mus musculus [10]) [%] | Activity (Mus musculus [11]) [%]
CN1CCCC[C@H]1[C@@H](NC(=O)c1cccc(C(F)(F)F)c1I)c1ccccc1 | inactive | 105 | 27.7 | 2.35 | 19.7 |  |  |  |  |  |  | 
CN1CCCC[C@H]1[C@@H](NC(=O)c1cccc(C(F)(F)F)c1[125I])c1ccccc1 |  |  |  |  |  | 5.86 | 17.19 | 12.09 | 58 | 53 | 56 | 55
